IC50 and Activity data for 41 compounds are collected here from ChEMBL document CHEMBL4261531, “Synthesis of thioether andrographolide derivatives and their inhibitory effect against cancer cells” (Medchemcomm, 2017).

For one data set, the system named is MDA-MB-231. Briefly: Growth inhibition of human MDA-MB-231 cells after 48 hrs by MTT assay. Conditions: MDA-MB-231, 48 h. In kind it is functional, cell-based. Background: Formazan colour is commonly taken as a measure of viable cells.
The test system of another data set is Vero. Briefly: Cytotoxicity against African green monkey Vero cells at 100 uM after 48 hrs by MTT assay. In kind it is cell-based. Particulars: chlorocebus sabaeus.
The next data set deals with PC-3. Put plainly: Growth inhibition of human PC3 cells after 48 hrs by MTT assay. In kind it is functional, cell-based. Conditions: PC-3, 48 h. The method in brief:
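PC-3 human prostate cancer cells exposed to compounds, with viability read by MTT assay; taxol served as the positive control.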

The subject of another data set is A549. Briefly: Growth inhibition of human A549 cells after 48 hrs by MTT assay. In kind it is functional, cell-based. Particulars: A549, 48 h.
The subject of another data set is MCF7. Put plainly: Growth inhibition of human MCF7 cells after 48 hrs by MTT assay. Conditions: MCF7, 48 h. In kind it is functional, cell-based.

As for `C=C1CC[C@@H]2[C@]3(C)COC(C)(C)O[C@@H]3CC[C@@]2(C)[C@@H]1C/C=C1/C(=O)OC[C@H]1OC(=O)CCCSc1cccs1`, the IC50 (in general, the point on the concentration scale where inhibition reaches its midpoint) in the data set on MDA-MB-231 came out at 10 µM; with PC-3, 9 µM; in the data set with A549 it was 25 µM; in the data set on MCF7 it was 0.7 µM. For the same compound, the Activity result in the data set with Vero is reported as “Non-Toxic”. Consider `C=C1CC[C@@H]2[C@](C)(CO)[C@H](O)CC[C@@]2(C)[C@@H]1CC(Sc1ccc(C)cc1)C1=CCOC1=O` (some centres undefined), for which, in the data set with PC-3, the IC50 worked out at 29 µM. In the case of `C=C1CC[C@@H]2[C@]3(C)COC(C)(C)O[C@@H]3CC[C@@]2(C)[C@@H]1C/C=C1/C(=O)OC[C@H]1OC(=O)CCCSc1ccccn1`, the concentration for half-maximal inhibition (IC50) worked out at 6 µM in the data set on MDA-MB-231, 9 µM in the data set on PC-3, 23 µM in the data set on A549 and 0.6 µM in the data set with MCF7. Besides, in the data set with Vero, the Activity entry is listed as “Non-Toxic”. With `C=C1CC[C@@H]2[C@](C)(CO)[C@H](O)CC[C@@]2(C)[C@@H]1C/C=C1/C(=O)OC[C@H]1OC(=O)CSc1ccc(C)cc1`, in the data set with PC-3, the IC50 was determined as 27 µM.

`C=C1CC[C@@H]2[C@]3(C)COC(C)(C)O[C@@H]3CC[C@@]2(C)[C@@H]1C[C@@H](Sc1cccs1)C1=CCOC1=O` had an IC50 in the data set with PC-3 of 20 µM. For the compound `C=C1CC[C@@H]2[C@]3(C)COC(C)(C)O[C@@H]3CC[C@@]2(C)[C@@H]1C/C=C1/C(=O)OC[C@H]1OC(=O)CCCSc1ccc(C)cc1`, it took 14 µM to reach half-maximal inhibition in the data set with PC-3 (IC50). The same measure, in the same setting: the figure for `C=C1CC[C@@H]2[C@]3(C)COC(C)(C)O[C@@H]3CC[C@@]2(C)[C@@H]1CC(Sc1ccccc1)C1=CCOC1=O` (some centres undefined) is 12 µM. As to `C=C1CC[C@@H]2[C@]3(C)COC(C)(C)O[C@@H]3CC[C@@]2(C)[C@@H]1CC(Sc1ncccn1)C1=CCOC1=O` (some centres undefined), the IC50 with MDA-MB-231 turned out to be 9 µM; in the data set with PC-3 it was 7 µM; with A549, 20 µM; in the data set with MCF7, 7 µM. In addition, the Activity result in the data set on Vero is reported as “Non-Toxic”.

`C=C1CC[C@@H]2[C@](C)(CO)[C@H](O)CC[C@@]2(C)[C@@H]1CC(Sc1ccc([N+](=O)[O-])cc1)C1=CCOC1=O` (some centres undefined) showed a half-maximal inhibitory concentration (IC50) in the data set with PC-3 of 17 µM. `C=C1CC[C@@H]2[C@]3(C)COC(C)(C)O[C@@H]3CC[C@@]2(C)[C@@H]1C/C=C1/C(=O)OC[C@H]1OC(=O)CCCSc1ccc(F)cc1`: the IC50 in the data set with PC-3 is 13 µM. On the same count and under the same terms, the value for `C=C1CC[C@@H]2[C@](C)(CO)[C@H](O)CC[C@@]2(C)[C@@H]1CC(Sc1cccs1)C1=CCOC1=O` (some centres undefined) was 15 µM. As for `C=C1CC[C@@H]2[C@]3(C)COC(C)(C)O[C@@H]3CC[C@@]2(C)[C@@H]1C/C=C1/C(=O)OC[C@H]1OC(=O)CSc1cccs1`, in the data set on PC-3, the 50% inhibitory concentration (IC50) worked out at 15 µM. The compound `C=C1CC[C@@H]2[C@](C)(CO)[C@H](O)CC[C@@]2(C)[C@@H]1CC(Sc1nccs1)C1=CCOC1=O` (some centres undefined) gave a half-maximal inhibitory concentration (IC50) in the data set on PC-3 of 14 µM. On to `C=C1CC[C@@H]2[C@]3(C)COC(C)(C)O[C@@H]3CC[C@@]2(C)[C@@H]1C/C=C1/C(=O)OC[C@H]1OC(=O)CCCSc1ccc(OC)cc1`, for which 18 µM corresponded to half-maximal inhibition in the data set on PC-3 (IC50).

Regarding `C=C1CC[C@@H]2[C@]3(C)COC(C)(C)O[C@@H]3CC[C@@]2(C)[C@@H]1CC(Sc1ccc(F)cc1)C1=CCOC1=O` (some centres undefined), in the data set on PC-3, the half-maximal inhibitory concentration (IC50) was found to be 13 µM.

`C=C1CC[C@@H]2[C@]3(C)COC(C)(C)O[C@@H]3CC[C@@]2(C)[C@@H]1CC(Sc1ccc(C)cc1)C1=CCOC1=O` (some centres undefined) came in with an IC50 with PC-3 of 23 µM. As for `C=C1CC[C@@H]2[C@](C)(CO)[C@H](O)CC[C@@]2(C)[C@@H]1CC(Sc1ncccn1)C1=CCOC1=O` (some centres undefined), the IC50 in the data set on MDA-MB-231 is 16 µM; in the data set with PC-3 it was 7 µM; in the data set with A549 it was 9 µM; in the data set with MCF7 it was 23 µM. The Activity result with Vero is recorded as “Non-Toxic”. Take `C=C1CC[C@@H]2[C@]3(C)COC(C)(C)O[C@@H]3CC[C@@]2(C)[C@@H]1C/C=C1/C(=O)OC[C@H]1OC(=O)CSc1ccc(C)cc1`: half-maximal inhibition in the data set with PC-3 (IC50) was put at 11 µM. The same measure, in the same setting: the figure for `C=C1CC[C@@H]2[C@](C)(CO)[C@H](O)CC[C@@]2(C)[C@@H]1C/C=C1/C(=O)OC[C@H]1OC(=O)CSc1ccc(F)cc1` is 14 µM. As to `C=C1CC[C@@H]2[C@]3(C)COC(C)(C)O[C@@H]3CC[C@@]2(C)[C@@H]1C[C@H](Sc1cccs1)C1=CCOC1=O`, the IC50 is 8 µM in the data set on MDA-MB-231, 9 µM with PC-3, 20 µM in the data set on A549 and 5 µM in the data set on MCF7. The Activity entry with Vero is “Non-Toxic”. With `C=C1CC[C@@H]2[C@]3(C)COC(C)(C)O[C@@H]3CC[C@@]2(C)[C@@H]1CC(Sc1ccc([N+](=O)[O-])cc1)C1=CCOC1=O` (some centres undefined), the IC50 in the data set on PC-3 stood at 12 µM.

In the data set on PC-3, `C=C1CC[C@@H]2[C@](C)(CO)[C@H](O)CC[C@@]2(C)[C@@H]1CC(Sc1ccccc1)C1=CCOC1=O` (some centres undefined) showed a half-inhibitory concentration (IC50) of 14 µM. As to `C=C1CC[C@@H]2[C@]3(C)COC(C)(C)O[C@@H]3CC[C@@]2(C)[C@@H]1CC(Sc1nccs1)C1=CCOC1=O` (some centres undefined), the concentration for half-maximal inhibition (IC50) worked out at 12 µM in the data set with MDA-MB-231, 10 µM with PC-3, 31 µM with A549 and 3 µM in the data set with MCF7. Besides, the Activity result in the data set on Vero was “Non-Toxic”. `C=C1CC[C@@H]2[C@](C)(CO)[C@H](O)CC[C@@]2(C)[C@@H]1CC(Sc1ccc(OC)cc1)C1=CCOC1=O` (some centres undefined) displayed an IC50 in the data set on PC-3 of 15 µM.

For `C=C1CC[C@@H]2[C@](C)(CO)[C@H](O)CC[C@@]2(C)[C@@H]1C/C=C1/C(=O)OC[C@H]1OC(=O)CSc1ccc([N+](=O)[O-])cc1`, it took 17 µM to reach half-maximal inhibition in the data set with PC-3 (IC50). Same read-out and setting: the value for `C=C1CC[C@@H]2[C@]3(C)COC(C)(C)O[C@@H]3CC[C@@]2(C)[C@@H]1C/C=C1/C(=O)OC[C@H]1OC(=O)CCCSc1ccc([N+](=O)[O-])cc1` was 17 µM; that for `C=C1CC[C@@H]2[C@]3(C)COC(C)(C)O[C@@H]3CC[C@@]2(C)[C@@H]1CC(Sc1ccc(OC)cc1)C1=CCOC1=O` (some centres undefined) was 17 µM. The same measure, in the same setting: the value for `C=C1CC[C@@H]2[C@](C)(CO)[C@H](O)CC[C@@]2(C)[C@@H]1CC(Sc1ccc(F)cc1)C1=CCOC1=O` (some centres undefined) was 16 µM. On to `C=C1CC[C@@H]2[C@](C)(CO)[C@H](O)CC[C@@]2(C)[C@@H]1CC(Sc1ccccn1)C1=CCOC1=O` (some centres undefined), for which, in the data set on PC-3, the IC50 stood at 18 µM. In turn, `C=C1CC[C@@H]2[C@](C)(CO)[C@H](O)CC[C@@]2(C)[C@@H]1C/C=C1/C(=O)OCC1OC(=O)CSc1ccc(F)cc1` (some centres undefined) registered an IC50 in the data set with PC-3 of 13 µM. As to `C=C1CC[C@@H]2[C@]3(C)COC(C)(C)O[C@@H]3CC[C@@]2(C)[C@@H]1C/C=C1/C(=O)OC[C@H]1OC(=O)CSc1ccc([N+](=O)[O-])cc1`, the 50% inhibitory concentration (IC50) with MDA-MB-231 was found to be 19 µM; with PC-3, 9 µM; in the data set with A549 it was 11 µM; with MCF7, 10 µM. Moreover, the Activity result with Vero is recorded as “Non-Toxic”. The compound `C=C1CC[C@@H]2[C@](C)(CO)[C@H](O)CC[C@@]2(C)[C@@H]1C/C=C1/C(=O)OC[C@H]1OC(=O)CSc1cccs1` registered a 50% inhibitory concentration (IC50) with PC-3 of 18 µM.

In the data set on PC-3, `C=C1CC[C@@H]2[C@]3(C)COC(C)(C)O[C@@H]3CC[C@@]2(C)[C@@H]1CC(Sc1ccccn1)C1=CCOC1=O` (some centres undefined) came in with a half-inhibitory concentration (IC50) of 14 µM. The same measure, in the same setting: the figure for `C=C1CC[C@@H]2[C@](C)(CO)[C@H](O)CC[C@@]2(C)C1C/C=C1/C(=O)OC[C@H]1OC(=O)CCCSc1cccs1` (single isomer, unassigned) is 16 µM; for `C=C1CC[C@@H]2[C@](C)(CO)[C@H](O)CC[C@@]2(C)C1C/C=C1/C(=O)OC[C@H]1OC(=O)CCCSc1ccc(C)cc1` (single isomer, unassigned) it is 16 µM; for `C=C1CC[C@@H]2[C@](C)(CO)[C@H](O)CC[C@@]2(C)C1C/C=C1/C(=O)OC[C@H]1OC(=O)CCCSc1ccc(F)cc1` (single isomer, unassigned) it is 12 µM. The same measure, in the same setting: the value for `C=C1CC[C@@H]2[C@](C)(CO)[C@H](O)CC[C@@]2(C)C1C/C=C1/C(=O)OC[C@H]1OC(=O)CCCSc1ccccn1` (single isomer, unassigned) was 14 µM; that for `C=C1CC[C@@H]2[C@](C)(CO)[C@H](O)CC[C@@]2(C)C1C/C=C1/C(=O)OC[C@H]1OC(=O)CCCSc1ccc(OC)cc1` (single isomer, unassigned) was 19 µM; that for `C=C1CC[C@@H]2[C@](C)(CO)[C@H](O)CC[C@@]2(C)C1C/C=C1/C(=O)OC[C@H]1OC(=O)CCCSc1ccc([N+](=O)[O-])cc1` (single isomer, unassigned) was 17 µM.

In the case of `C=C1CC[C@@H]2[C@](C)(CO)[C@H](O)CC[C@@]2(C)[C@@H]1C/C=C1/C(=O)OC[C@H]1O` [ANDROGRAPHOLIDE], it took 30 µM to reach half-maximal inhibition in the data set with PC-3 (IC50).

`CC(=O)O[C@H]1C(=O)[C@@]2(C)[C@H]([C@H](OC(=O)c3ccccc3)[C@]3(O)C[C@H](OC(=O)[C@H](O)[C@@H](NC(=O)c4ccccc4)c4ccccc4)C(C)=C1C3(C)C)[C@]1(OC(C)=O)CO[C@@H]1C[C@@H]2O` [PACLITAXEL] yielded an IC50 in the data set with PC-3 of 7 µM.
